Laboratory results reported in ChEMBL document CHEMBL3259675, “Novel N-substituted sophoridinol derivatives as anticancer agents” (Eur J Med Chem, 2014).

Tested on: HepG2
Assay: Antiproliferative activity against human HepG2 cells assessed as growth inhibition at 10 ug/ml after 48 hrs by MTT assay
Assay type: functional
Details: HepG2, 48 h
Procedure, shortened: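 Cell lines from ATCC, grown in MEM-EBSS with 10% FBS and 1% penicillin-streptomycin at 37 °C, 5% CO2. Seeded at 4000 cells/well, left 24 h, then exposed to a concentration series for 48 h. Growth read by MTT. Percent inhibition was computed at each concentration and IC50 derived from it. Triplicate determinations, reported as mean SD.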

Structure (SMILES) | inhibition at 10 µg/mL [%]
O=C(O)CCC[C@@H]1[C@H]2CCCN3CCC[C@H](CN1Cc1ccc(Br)cc1)[C@@H]23 | 24.9
O=C(O)CCC[C@@H]1[C@H]2CCCN3CCC[C@H](CN1Cc1ccncc1)[C@@H]23 | 22.3
NC(=O)CCC[C@@H]1[C@H]2CCCN3CCC[C@H](CN1Cc1ccc(Cl)cc1)[C@@H]23 | 1.7
CCCN1C[C@H]2CCCN3CCC[C@@H]([C@H]23)[C@H]1CCCCO | 0.9
CCCCN1C[C@H]2CCCN3CCC[C@@H]([C@H]23)[C@H]1CCCCO | 19.7
CC(C)(C)CN1C[C@H]2CCCN3CCC[C@@H]([C@H]23)[C@H]1CCCCO | 95.7
CC(C)CN1C[C@H]2CCCN3CCC[C@@H]([C@H]23)[C@H]1CCCCO | 9.1
OCCCC[C@@H]1[C@H]2CCCN3CCC[C@H](CN1Cc1ccccc1)[C@@H]23 | 18.7
Cc1ccc(CN2C[C@H]3CCCN4CCC[C@@H]([C@H]34)[C@H]2CCCCO)cc1 | 17.8
OCCCC[C@@H]1[C@H]2CCCN3CCC[C@H](CN1Cc1ccccc1F)[C@@H]23 | 30.9
OCCCC[C@@H]1[C@H]2CCCN3CCC[C@H](CN1Cc1cccc(F)c1)[C@@H]23 | 24.3
OCCCC[C@@H]1[C@H]2CCCN3CCC[C@H](CN1Cc1ccc(F)cc1)[C@@H]23 | 35.7
OCCCC[C@@H]1[C@H]2CCCN3CCC[C@H](CN1Cc1ccccc1Cl)[C@@H]23 | 88.1
OCCCC[C@@H]1[C@H]2CCCN3CCC[C@H](CN1Cc1ccncc1)[C@@H]23 | 1.2
OCCCC[C@@H]1[C@H]2CCCN3CCC[C@H](CN1Cc1ccco1)[C@@H]23 | 33.2
OCCCC[C@@H]1[C@H]2CCCN3CCC[C@H](CN1CCc1ccccc1)[C@@H]23 | 34.6
CCOCCCC[C@@H]1[C@H]2CCCN3CCC[C@H](CN1Cc1ccccc1)[C@@H]23 | 2.1
COCCCC[C@@H]1[C@H]2CCCN3CCC[C@H](CN1Cc1ccc(F)cc1)[C@@H]23 | 6.8
CCOCCCC[C@@H]1[C@H]2CCCN3CCC[C@H](CN1Cc1ccc(F)cc1)[C@@H]23 | 5.1
COCCCC[C@@H]1[C@H]2CCCN3CCC[C@H](CN1Cc1ccc(Cl)cc1)[C@@H]23 | 0.3
CCOCCCC[C@@H]1[C@H]2CCCN3CCC[C@H](CN1Cc1ccc(Cl)cc1)[C@@H]23 | 0.2
COC(=O)CCC[C@@H]1[C@H]2CCCN3CCC[C@@H](CN1Cc1ccc(F)cc1)[C@@H]23 | 0.8
OCCCC[C@@H]1[C@H]2CCCN3CCC[C@@H](CN1Cc1ccc(F)cc1)[C@@H]23 | 0.1
OCCCC[C@@H]1[C@H]2CCCN3CCC[C@@H](CN1Cc1ccc(Cl)cc1)[C@@H]23 | 4.9
